Values after ≈ are worked out from the molar mass of the structure shown.
Assays:
Escherichia coli [1] = assay: Antibacterial activity against Escherichia coli ATCC 35210 at […] degC measured after 24 hr by microdilution method; format: functional; conditions: ATCC 35210, 24 h
How it was run: (§1)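 Bacteria suspended in sterile saline at 1.0×10⁵ CFU/ml and added at 1.0×10⁴ CFU per well to LB broth with compound (1 mg/ml) in 96-well plates. Incubated 24 h at […] °C. MIC was the lowest concentration without visible growth under a binocular microscope. OD 655 nm was read against a blank and a positive control.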

Aspergillus fumigatus = assay: Antifungal activity against plant isolate Aspergillus fumigatus at 28 degC measured after 72 hr by microdilution method; format: functional
How it was run: (§2)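 Fungi were kept on malt agar at 4 °C. Spores were washed off with sterile 0.85% saline containing 0.1% Tween 80 and adjusted to about 1.0×10⁵ per well. Compounds were dissolved in DMSO (1 mg/ml stock) and serially diluted in malt broth with inoculum in 96-well plates, 72 h at 28 °C, for MIC. MFC came from subculture into fresh broth for a further 72 h at 28 °C.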

Bacillus cereus [2] = assay: Antibacterial activity against clinical isolate Bacillus cereus at […] degC measured after 72 hr by microdilution method; format: functional
How it was run: (§3)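 Bactericidal endpoint: after the 24 h broth microdilution (1.0×10⁴ CFU per well, LB broth, […] °C), wells were serially subcultured into plates of fresh broth and incubated a further 72 h. MBC was the lowest concentration with no visible growth, taken as 99.5% killing of the original inoculum.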

Bacillus cereus [3] = assay: Antibacterial activity against clinical isolate Bacillus cereus at […] degC measured after 24 hr by microdilution method; format: functional; how it was run: as §1
Escherichia coli [4] = assay: Antibacterial activity against Escherichia coli ATCC 35210 at […] degC measured after 72 hr by microdilution method; format: functional; conditions: ATCC 35210, 72 h; how it was run: as §3
Staphylococcus aureus [5] = assay: Antibacterial activity against Staphylococcus aureus ATCC 6538 at […] degC measured after 24 hr by microdilution method; format: functional; conditions: ATCC 6538, 24 h; how it was run: as §1
Pseudomonas aeruginosa [6] = assay: Antibacterial activity against Pseudomonas aeruginosa ATCC 27853 at […] degC measured after 72 hr by microdilution method; format: functional; conditions: ATCC 27853, 72 h; how it was run: as §3
Aspergillus versicolor = assay: Antifungal activity against Aspergillus versicolor ATCC 11730 at 28 degC measured after 72 hr by microdilution method; format: functional; conditions: ATCC 11730, 72 h; how it was run: as §2
Talaromyces funiculosus = assay: Antifungal activity against Talaromyces funiculosus ATCC 36839 at 28 degC measured after 72 hr by microdilution method; format: functional; conditions: ATCC 36839, 72 h; how it was run: as §2
Micrococcus flavus [7] = assay: Antibacterial activity against Micrococcus flavus ATCC 10240 at […] degC measured after 24 hr by microdilution method; format: functional; conditions: ATCC 10240, 24 h; how it was run: as §1
Pseudomonas aeruginosa [8] = assay: Antibacterial activity against Pseudomonas aeruginosa ATCC 27853 at […] degC measured after 24 hr by microdilution method; format: functional; conditions: ATCC 27853, 24 h; how it was run: as §1
Salmonella typhimurium [9] = assay: Antibacterial activity against Salmonella enterica subsp. enterica serovar TyphimuriumATCC 13311 at […] degC measured after 72 hr by microdilution method; format: functional, Salmonella enterica subsp. enterica serovar Typhimurium; conditions: ATCC 13311, 72 h; how it was run: as §3
Penicillium ochrochloron = assay: Antifungal activity against Penicillium ochrochloron ATCC 9112 at 28 degC measured after 72 hr by microdilution method; format: functional; conditions: ATCC 9112, 72 h; how it was run: as §2
Trichoderma viride = assay: Antifungal activity against Hypocrea rufa IAM 5061 at 28 degC measured after 72 hr by microdilution method; format: functional; conditions: IAM 5061, 72 h; how it was run: as §2
Aspergillus niger = assay: Antifungal activity against Aspergillus niger ATCC 6275 at 28 degC measured after 72 hr by microdilution method; format: functional; conditions: ATCC 6275, 72 h; how it was run: as §2
Listeria monocytogenes [10] = assay: Antibacterial activity against Listeria monocytogenes NCTC 7973 at […] degC measured after 72 hr by microdilution method; format: functional; conditions: NCTC 7973, 72 h; how it was run: as §3
Micrococcus flavus [11] = assay: Antibacterial activity against Micrococcus flavus ATCC 10240 at […] degC measured after 72 hr by microdilution method; format: functional; conditions: ATCC 10240, 72 h; how it was run: as §3
Proteus mirabilis [12] = assay: Antibacterial activity against Proteus mirabilis at […] degC measured after 72 hr by microdilution method; format: functional; how it was run: as §3
Salmonella typhimurium [13] = assay: Antibacterial activity against Salmonella enterica subsp. enterica serovar Typhimurium ATCC 13311 at […] degC measured after 24 hr by microdilution method; format: functional; conditions: ATCC 13311, 24 h; how it was run: as §1
Staphylococcus aureus [14] = assay: Antibacterial activity against Staphylococcus aureus ATCC 6538 at […] degC measured after 72 hr by microdilution method; format: functional; conditions: ATCC 6538, 72 h; how it was run: as §3
Listeria monocytogenes [15] = assay: Antibacterial activity against Listeria monocytogenes NCTC 7973 at […] degC measured after 24 hr by microdilution method; format: functional; conditions: NCTC 7973, 24 h; how it was run: as §1
Proteus mirabilis [16] = assay: Antibacterial activity against Proteus mirabilis at […] degC measured after 24 hr by microdilution method; format: functional; how it was run: as §1
Aspergillus flavus = assay: Antifungal activity against Aspergillus flavus ATCC 9643 at 28 degC measured after 72 hr by microdilution method; format: functional; conditions: ATCC 9643, 72 h; how it was run: as §2
Fulvia fulva = assay: Antifungal activity against Passalora fulva TK5318 at 28 degC measured after 72 hr by microdilution method; format: functional; conditions: TK5318, 72 h; how it was run: as §2

COc1cc(Cc2nnc(Nc3ccccc3)s2)c(S(=O)(=O)N2CCCC2)cc1OC
MIC (Escherichia coli [1]): 21.7 µM (≈ 9.99 µg/mL) | MFC (Aspergillus fumigatus): 43.4 µM (≈ 20 µg/mL) | MIC (Aspergillus fumigatus): 21.7 µM (≈ 9.99 µg/mL) | MBC (Bacillus cereus [2]): 21.7 µM (≈ 9.99 µg/mL) | MIC (Bacillus cereus [3]): 10.9 µM (≈ 5.02 µg/mL) | MBC (Escherichia coli [4]): 43.4 µM (≈ 20 µg/mL) | MIC (Staphylococcus aureus [5]): 21.7 µM (≈ 9.99 µg/mL) | MBC (Pseudomonas aeruginosa [6]): 43.4 µM (≈ 20 µg/mL) | MFC (Aspergillus versicolor): 43.4 µM (≈ 20 µg/mL) | MIC (Aspergillus versicolor): 21.7 µM (≈ 9.99 µg/mL) | MFC (Talaromyces funiculosus): 43.4 µM (≈ 20 µg/mL) | MIC (Talaromyces funiculosus): 21.7 µM (≈ 9.99 µg/mL) | MIC (Micrococcus flavus [7]): 10.9 µM (≈ 5.02 µg/mL) | MIC (Pseudomonas aeruginosa [8]): 21.7 µM (≈ 9.99 µg/mL) | MBC (Salmonella typhimurium [9]): 21.7 µM (≈ 9.99 µg/mL) | MFC (Penicillium ochrochloron): 43.4 µM (≈ 20 µg/mL) | MIC (Penicillium ochrochloron): 21.7 µM (≈ 9.99 µg/mL) | MFC (Trichoderma viride): 21.7 µM (≈ 9.99 µg/mL) | MIC (Trichoderma viride): 10.9 µM (≈ 5.02 µg/mL) | MFC (Aspergillus niger): 43.4 µM (≈ 20 µg/mL) | MIC (Aspergillus niger): 21.7 µM (≈ 9.99 µg/mL) | MBC (Listeria monocytogenes [10]): 43.4 µM (≈ 20 µg/mL) | MBC (Micrococcus flavus [11]): 21.7 µM (≈ 9.99 µg/mL) | MBC (Proteus mirabilis [12]): 43.4 µM (≈ 20 µg/mL) | MIC (Salmonella typhimurium [13]): 10.9 µM (≈ 5.02 µg/mL) | MBC (Staphylococcus aureus [14]): 43.4 µM (≈ 20 µg/mL) | MIC (Listeria monocytogenes [15]): 21.7 µM (≈ 9.99 µg/mL) | MIC (Proteus mirabilis [16]): 21.7 µM (≈ 9.99 µg/mL) | MFC (Aspergillus flavus): 43.4 µM (≈ 20 µg/mL) | MIC (Aspergillus flavus): 21.7 µM (≈ 9.99 µg/mL) | MFC (Fulvia fulva): 21.7 µM (≈ 9.99 µg/mL) | MIC (Fulvia fulva): 10.9 µM (≈ 5.02 µg/mL)

COc1cc(Cc2nnc(Nc3ccc(Cl)cc3)s2)c(S(=O)(=O)N2CCCC2)cc1OC
MIC (Escherichia coli [1]): 15.2 µM (≈ 7.52 µg/mL) | MFC (Aspergillus fumigatus): 40.4 µM (≈ 20 µg/mL) | MIC (Aspergillus fumigatus): 20.2 µM (≈ 10 µg/mL) | MBC (Bacillus cereus [2]): 40.4 µM (≈ 20 µg/mL) | MIC (Bacillus cereus [3]): 20.2 µM (≈ 10 µg/mL) | MBC (Escherichia coli [4]): 40.4 µM (≈ 20 µg/mL) | MIC (Staphylococcus aureus [5]): 20.2 µM (≈ 10 µg/mL) | MBC (Pseudomonas aeruginosa [6]): 40.4 µM (≈ 20 µg/mL) | MFC (Aspergillus versicolor): 40.4 µM (≈ 20 µg/mL) | MIC (Aspergillus versicolor): 20.2 µM (≈ 10 µg/mL) | MFC (Talaromyces funiculosus): 20.2 µM (≈ 10 µg/mL) | MIC (Talaromyces funiculosus): 10.1 µM (≈ 5 µg/mL) | MIC (Micrococcus flavus [7]): 20.2 µM (≈ 10 µg/mL) | MIC (Pseudomonas aeruginosa [8]): 20.2 µM (≈ 10 µg/mL) | MBC (Salmonella typhimurium [9]): 20.2 µM (≈ 10 µg/mL) | MFC (Penicillium ochrochloron): 40.4 µM (≈ 20 µg/mL) | MIC (Penicillium ochrochloron): 20.2 µM (≈ 10 µg/mL) | MFC (Trichoderma viride): 20.2 µM (≈ 10 µg/mL) | MIC (Trichoderma viride): 10.1 µM (≈ 5 µg/mL) | MFC (Aspergillus niger): 40.4 µM (≈ 20 µg/mL) | MIC (Aspergillus niger): 20.2 µM (≈ 10 µg/mL) | MBC (Listeria monocytogenes [10]): 40.4 µM (≈ 20 µg/mL) | MBC (Micrococcus flavus [11]): 40.4 µM (≈ 20 µg/mL) | MBC (Proteus mirabilis [12]): 40.4 µM (≈ 20 µg/mL) | MIC (Salmonella typhimurium [13]): 10.1 µM (≈ 5 µg/mL) | MBC (Staphylococcus aureus [14]): 40.4 µM (≈ 20 µg/mL) | MIC (Listeria monocytogenes [15]): 40.4 µM (≈ 20 µg/mL) | MIC (Proteus mirabilis [16]): 20.2 µM (≈ 10 µg/mL) | MFC (Aspergillus flavus): 40.4 µM (≈ 20 µg/mL) | MIC (Aspergillus flavus): 20.2 µM (≈ 10 µg/mL) | MFC (Fulvia fulva): 20.2 µM (≈ 10 µg/mL) | MIC (Fulvia fulva): 10.1 µM (≈ 5 µg/mL)

COc1cc(Cc2nnc(Nc3ccc([N+](=O)[O-])cc3)s2)c(S(=O)(=O)N2CCCC2)cc1OC
MIC (Escherichia coli [1]): 19.8 µM (≈ 10 µg/mL) | MFC (Aspergillus fumigatus): 19.8 µM (≈ 10 µg/mL) | MIC (Aspergillus fumigatus): 9.9 µM (≈ 5.01 µg/mL) | MBC (Bacillus cereus [2]): 39.6 µM (≈ 20 µg/mL) | MIC (Bacillus cereus [3]): 19.8 µM (≈ 10 µg/mL) | MBC (Escherichia coli [4]): 39.6 µM (≈ 20 µg/mL) | MIC (Staphylococcus aureus [5]): 19.8 µM (≈ 10 µg/mL) | MBC (Pseudomonas aeruginosa [6]): 39.6 µM (≈ 20 µg/mL) | MFC (Aspergillus versicolor): 39.6 µM (≈ 20 µg/mL) | MIC (Aspergillus versicolor): 19.8 µM (≈ 10 µg/mL) | MFC (Talaromyces funiculosus): 19.8 µM (≈ 10 µg/mL) | MIC (Talaromyces funiculosus): 9.9 µM (≈ 5.01 µg/mL) | MIC (Micrococcus flavus [7]): 19.8 µM (≈ 10 µg/mL) | MIC (Pseudomonas aeruginosa [8]): 19.8 µM (≈ 10 µg/mL) | MBC (Salmonella typhimurium [9]): 79.2 µM (≈ 40 µg/mL) | MFC (Penicillium ochrochloron): 39.6 µM (≈ 20 µg/mL) | MIC (Penicillium ochrochloron): 19.8 µM (≈ 10 µg/mL) | MFC (Trichoderma viride): 19.8 µM (≈ 10 µg/mL) | MIC (Trichoderma viride): 9.9 µM (≈ 5.01 µg/mL) | MFC (Aspergillus niger): 39.6 µM (≈ 20 µg/mL) | MIC (Aspergillus niger): 19.8 µM (≈ 10 µg/mL) | MBC (Listeria monocytogenes [10]): 39.6 µM (≈ 20 µg/mL) | MBC (Micrococcus flavus [11]): 39.6 µM (≈ 20 µg/mL) | MBC (Proteus mirabilis [12]): 79.2 µM (≈ 40 µg/mL) | MIC (Salmonella typhimurium [13]): 39.6 µM (≈ 20 µg/mL) | MBC (Staphylococcus aureus [14]): 39.6 µM (≈ 20 µg/mL) | MIC (Listeria monocytogenes [15]): 19.8 µM (≈ 10 µg/mL) | MIC (Proteus mirabilis [16]): 39.6 µM (≈ 20 µg/mL) | MFC (Aspergillus flavus): 39.6 µM (≈ 20 µg/mL) | MIC (Aspergillus flavus): 19.8 µM (≈ 10 µg/mL) | MFC (Fulvia fulva): 19.8 µM (≈ 10 µg/mL) | MIC (Fulvia fulva): 9.9 µM (≈ 5.01 µg/mL)
